# Laboratory results published in ChEMBL document CHEMBL4616611, “Synthesis and biological evaluation of FICZ analogues as agonists of aryl hydrocarbon receptor” (Bioorg Med Chem Lett, 2020).
# The source made the active and inactive calls. The calls are words filed in the database; no cut-off is given here.
# What was measured:
# CYP1A1 [1] = target: T1, CYP1A1 (Homo sapiens, UniProt P35869); assay: Agonist activity at AhR in human HepG2 cells assessed as induction of CYP1A1 activity at 0.13 nM using 7-ethoxyresorufin as substrate after 24 hrs by ethoxyresorufin-O-deethylase assay relative to DMSO; assay type: cell-based; conditions: probe 7-ethoxyresorufin, read-out: FC
# T1 sequence (P35869 whole entry): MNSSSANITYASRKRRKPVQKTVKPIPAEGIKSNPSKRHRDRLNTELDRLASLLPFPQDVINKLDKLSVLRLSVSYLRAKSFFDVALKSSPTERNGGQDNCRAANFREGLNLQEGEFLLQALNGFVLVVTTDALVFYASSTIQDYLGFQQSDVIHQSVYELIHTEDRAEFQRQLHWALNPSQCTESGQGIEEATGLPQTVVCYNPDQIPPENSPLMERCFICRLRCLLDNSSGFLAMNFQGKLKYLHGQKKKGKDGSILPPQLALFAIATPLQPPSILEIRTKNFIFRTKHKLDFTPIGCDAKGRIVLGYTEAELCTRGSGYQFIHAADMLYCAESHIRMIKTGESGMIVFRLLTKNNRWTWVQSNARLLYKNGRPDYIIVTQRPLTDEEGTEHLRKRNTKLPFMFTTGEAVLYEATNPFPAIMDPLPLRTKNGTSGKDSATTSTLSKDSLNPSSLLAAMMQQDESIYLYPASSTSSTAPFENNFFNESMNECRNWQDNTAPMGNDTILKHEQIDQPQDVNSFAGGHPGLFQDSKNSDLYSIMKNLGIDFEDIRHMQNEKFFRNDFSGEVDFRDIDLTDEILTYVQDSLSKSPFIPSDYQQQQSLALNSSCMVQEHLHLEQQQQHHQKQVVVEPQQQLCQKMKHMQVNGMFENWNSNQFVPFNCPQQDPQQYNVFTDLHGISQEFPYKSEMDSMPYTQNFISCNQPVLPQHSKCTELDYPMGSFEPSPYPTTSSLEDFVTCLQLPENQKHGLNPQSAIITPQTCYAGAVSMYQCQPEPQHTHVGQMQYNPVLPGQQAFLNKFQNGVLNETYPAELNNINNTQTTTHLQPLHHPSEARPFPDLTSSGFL
# Summary of the method: (§1)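 EROD read-out of CYP1A1 activity in HepG cells treated for 24 h with compound or vehicle (DMSO) at 0.13 nM, 3.2 nM and 80 nM. Activity is reported as fold induction over the DMSO-treated cells.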
# CYP1A1 [2] = target: T1, CYP1A1; assay: Agonist activity at AhR in human HepG2 cells assessed as induction of CYP1A1 activity at 3.2 nM using 7-ethoxyresorufin as substrate after 24 hrs by ethoxyresorufin-O-deethylase assay relative to DMSO; assay type: cell-based; conditions: probe 7-ethoxyresorufin, read-out: FC; summary of the method: as §1
# CYP1A1 [3] = target: T1, CYP1A1; assay: Agonist activity at AhR in human HepG2 cells assessed as induction of CYP1A1 activity at 80 nM using 7-ethoxyresorufin as substrate after 24 hrs by ethoxyresorufin-O-deethylase assay relative to DMSO; assay type: cell-based; conditions: probe 7-ethoxyresorufin, read-out: FC; summary of the method: as §1
# [4] = target: T2, Aryl hydrocarbon receptor (Homo sapiens, UniProt P35869); assay: Agonist activity at AhR in human HepG2 cells assessed as induction of CYP1A1 expression after 24 hrs by ethoxyresorufin-O-deethylase assay; assay type: cell-based; conditions: for Activity: human, hepg2, 24 h
# T2 sequence (P35869 whole entry): T1 sequence (P35869 whole entry)
# Summary of the method: (§2)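 Full dose-response in the EROD assay. HepG2 cells were treated for 24 h across a concentration series, with FICZ as the reference agonist. CYP1A1 induction was read out and EC50 values were derived from the curves.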
# [5] = target: T2, Aryl hydrocarbon receptor; assay: Agonist activity at AhR in human HepG2 cells assessed as increase in CYP1A1 protein expression at 3 to 10 nM after 24 hrs by Western blot analysis; assay type: cell-based; conditions: hepg2, 24 h
# Summary of the method: (§3)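 HepG2 cells were exposed to a dose series for 24 h. CYP1A1 protein levels were then assessed by Western blotting.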
# [6] = target: T2, Aryl hydrocarbon receptor; assay: Agonist activity at AhR in human HepG2 cells assessed as induction of CYP1A1 expression at <30 pM after 24 hrs by ethoxyresorufin-O-deethylase assay; assay type: cell-based; conditions: hepg2, 24 h; summary of the method: as §2
# [7] = target: T2, Aryl hydrocarbon receptor; assay: Agonist activity at AhR in human HepG2 cells assessed as increase in CYP1A1 protein expression after 24 hrs by Western blot analysis; assay type: cell-based; conditions: hepg2, 24 h; summary of the method: as §3
# HepG2 = assay: Effect on AhR mRNA expression in human HepG2 cells assessed as 100 nM after 6 hrs by q-RT-PCR analysis; assay type: functional, cell-based
# Summary of the method: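 HepG2 cells were treated at 100 nM for 6 h. AhR and CYP1A1 mRNA levels were then quantified by qRT-PCR, normalized to GAPDH.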
# [8] = target: T2, Aryl hydrocarbon receptor; assay: Potency index, ratio of FICZ EC50 to test compound EC50 for agonist activity at AhR in human HepG2 cells assessed as increase in CYP1A1 expression after 24 hrs by ethoxyresorufin-O-deethylase assay; assay type: cell-based; conditions: hepg2, 24 h
# CYP1A1 [9] = target: T1, CYP1A1; assay: Agonist activity at AhR in human HepG2 cells assessed as induction of CYP1A1 activity at 3.2 nM using 7-ethoxyresorufin as substrate after 24 hrs by ethoxyresorufin-O-deethylase assay relative to 3-phenylbenzo[f]chromen-1-one; assay type: cell-based; conditions: probe 7-ethoxyresorufin, read-out: FC
# CYP1A1 [10] = target: T1, CYP1A1; assay: Agonist activity at AhR in human HepG2 cells assessed as induction of CYP1A1 activity at 0.13 nM using 7-ethoxyresorufin as substrate after 24 hrs by ethoxyresorufin-O-deethylase assay relative to 3-phenylbenzo[f]chromen-1-one; assay type: cell-based; conditions: probe 7-ethoxyresorufin, read-out: FC
# [11] = target: T2, Aryl hydrocarbon receptor; assay: Agonist activity at AhR in human HepG2 cells assessed as increase in CYP1A1 protein expression at 300 nM after 24 hrs by Western blot analysis; assay type: cell-based; conditions: hepg2, 24 h, 0.3 µM; summary of the method: as §3
Compound,"fold induction at 24 h, 0.00013 µM (CYP1A1 [1])","fold induction at 24 h, 0.0032 µM (CYP1A1 [2])","fold induction at 24 h, 0.08 µM (CYP1A1 [3])",further results
OCc1c2c(cc3c4ccccc4n(CC4CC4)c13)[nH]c1ccccc12,0.3,0.5,2.6,–
Cn1c2ccccc2c2cc3[nH]c4ccccc4c3c(CO)c21,5.3,26.7,62.6,–
O=Cc1c2[nH]c3ccccc3c2cc2[nH]c3ccccc3c12,–,–,–,Activity [4]: Dose-dependent effect
OCc1c2c(cc3c4ccccc4n(Cc4ccccc4)c13)[nH]c1ccccc12,0.4,0.7,3.6,–
CCCn1c2ccccc2c2cc3[nH]c4ccccc4c3c(CO)c21,0.4,0.5,3.4,–
Cn1c2ccccc2c2cc3[nH]c4ccccc4c3c(C=O)c21,27.3,88.9,82.4,Activity [5]: Active; EC50 [4]: 260 pM; Activity [4]: Dose-dependent effect; Activity [6]: Active; Activity [7]: Dose-dependent effect; Activity (HepG2): inactive; Ratio EC50 [8]: 8
CCn1c2ccccc2c2cc3[nH]c4ccccc4c3c(CO)c21,1.4,3.5,31.8,–
CCCn1c2ccccc2c2c(C=O)c3c(cc21)c1ccccc1n3C,1.3,1.9,8.9,–
Cn1c2ccccc2c2cc3c(c(C=O)c21)c1ccccc1n3Cc1ccccc1,1,4.2,27.5,–
OCc1c2[nH]c3ccccc3c2cc2[nH]c3ccccc3c12,3.8,13.4,59.2,"fold induction at 24 h, 0.0032 µM (CYP1A1 [9]): 12; fold induction at 24 h, 0.00013 µM (CYP1A1 [10]): 5"
CCn1c2ccccc2c2c(C=O)c3c(cc21)c1ccccc1n3C,1.4,4.5,25.1,–
O=c1cc(-c2ccccc2)oc2ccc3ccccc3c12 [BETA-NAPHTHOFLAVONE],0.8,1.1,11.2,Activity [11]: Active
Cn1c2ccccc2c2c(C=O)c3c(cc21)c1ccccc1n3C,1.6,3.4,39.4,–
